Experimental data published in the EternaBench riboswitch data.

Tested on: MS2 coat protein
Assay: apparent Kd, MS2 coat protein; higher = weaker binding; RNA-MaP array; FMN 200 µM where present
Outline: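 Stalled E. coli RNA polymerase transcribed each design on Illumina sequencing-chip clusters. The clusters were titrated with SNAP-549-labelled MS2 coat protein, starting at 0.7 or 1.5 nM and doubling up to 3 µM, first without ligand and then with constant ligand, in 100 mM Tris-HCl pH 7.5, 80 mM KCl, 4 mM MgCl2, BSA, DTT, yeast tRNA and Tween-20. Green signal was normalised to red-channel RNA signal and to the control-cluster median Fmax. The apparent Kd is the median of filtered binding-curve fits made for each cluster.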

[1] = designed as: OFF switch for flavin mononucleotide, no ligand
[2] = ligand present: flavin mononucleotide, designed as: OFF switch for flavin mononucleotide
[3] = designed as: ON switch for flavin mononucleotide, no ligand
[4] = ligand present: flavin mononucleotide, designed as: ON switch for flavin mononucleotide

| Sequence | apparent Kd [1] [µM] | apparent Kd [2] [µM] | apparent Kd [3] [µM] | apparent Kd [4] [µM] |
| --- | --- | --- | --- | --- |
| AGUGUGUGGCAGGAUAUUCUAAUCGUGAGUCGGGAAGAAGGGUCUACAUGAGGAUCACCCAUGUAAGCGGUUGA | 0.132 | 0.144 | – | – |
| AGUGUGUGGCAGGAUAUUCUGAUCGUGAGUCGGGAAGAAGGGUCUACAUGAGGAUCACCCAUGUGAGCGGUUGA | 0.248 | 0.432 | – | – |
| AGUGUGUGGCAGGAUAUUCUGGUCGUGAGUCGGGAAGAAGGGUCUACAUGAGGAUCACCCAUGUGAGCGGUUGA | 0.0994 | 0.258 | – | – |
| AGUUGAAGGUAGAAGGGUGACAUGAGGAUCACCCAUGUGCGAGCAUCGGACGAAGAUGGCUCGCCACAGGAUAUACCUUCAAUU | – | – | 0.0412 | 0.0444 |
| AGUUGGCGAGGAUAUACAUGAGGAUCACCCAUGUGAAUAAUAAUAGUGAGGAAGAAAAGUAGAAGGCGCUGACA | 0.0497 | 0.237 | – | – |
| AGUUGGCGAGGAUAUACAUGAGGAUCACCCAUGUGAGAGAUACUAGUGAGGUCGAUUAGUAGAAGGCGCUGACA | 0.0311 | 0.439 | – | – |
| AGUUUUGUACAUGAGGAUCACCCAUGUUAAUAUGUGGUAGUCAGAAGGCAUUGUUAGAGUUUUAAUGAGGAUAUGAAUAUUCUG | – | – | 0.0383 | 0.025 |
| AUAAAGUGAGGAUAUCCAAUAUAUGACAUGAGGAUCACCCAUGUUUCCACUCGUACCUCCGGAGAAGGCACAUUUU | 0.0321 | 0.0202 | – | – |
| AUAAAUAAGGAGGAUAUCGUAUCGGAAACGAUACGAGAAGGUCUAACAUGAGGAUCACCCAUGUUCCUCAAUAA | 0.0377 | 0.0585 | – | – |
| AUAAAUAAGGCGCACAUGAGGAUCACCCAUGUACGGACUAGCAAGGAUAUCAGCGUCGGGUGCAAUGAGAAGGUGUGUGUCAAG | – | – | 0.0452 | 0.0744 |
| AUAAAUCAUGUAGGAUAUGCGUGGCGAAGCUAUGCAGAAGGACAUGAGGAUCACCCAUGUUUUUCCGUCUGCGUACAGACGGAA | 0.308 | 0.147 | – | – |
| AUACAUGAGGAUCACCCAUGUCGCAGGUUAAGGCCCAAAUCGAGAAGGGAUUCGGUCAAGCCUAAUCAGGAUAUCGGUGGAGCC | – | – | 0.0843 | 0.0696 |
| AUACCACGAGGAUAUCGACUAUACCACAUGAGGAUCACCCAUGUUAUCCAUGUUUCGUUUCGAGAAGGCGUGGGUU | 0.0391 | 0.0339 | – | – |
| AUACUGAGCGUAAAUUACCUUAACAUGAGGAUCACCCAUGUGGAGGAUAUUGACCUAGCAAAGCUCGAGAAGGCCACUGGGAUG | 0.0175 | 0.0181 | – | – |
| AUAGCUGGGAAGUAAACUCGUGCGGCAGAAGGGUGAUACUGGACAUGAGGAUCACCCAUGUGCACACAGGAUAUGCCCGCGAGC | – | – | 0.207 | 0.035 |
| AUAGGCCUAGGAUAUACAUGAGGAUCACCCAUGUUAAUAUUUCAAUCAUGAUAAACGUGUAGAAGGAGGAAUAA | 0.0259 | 0.0286 | – | – |
| AUAGUGGUUUUCUGGAUGUUGAACAUGAGGAUCACCCAUGUAGAGGAUAUCCACGGAAAUCCGUAGGAGAAGGCUGGUGGAAAA | 0.0156 | 0.0267 | – | – |
| AUAUAUAUACAGAAGGUGCCAGCGAGAGCUGCACAUGAGGAUCACCCAUGUUGUCGGUGACGACGCAAGGAUAUGUAUAUAUAU | – | – | 0.027 | 0.00762 |
| AUAUAUCAUACAGGAUAUACAUGAGGAUCACCCAUGUGUCCUCCAUAAUUGACACCAAUUAUGCUGUAGAAGGGUAUGAUAUAU | 0.293 | 0.258 | – | – |
| AUAUCACAAUUAGAACCAAUACGAACAUGAGGAUCACCCAUGUAGGAUAUGCUAGAAGUUGUGUUGCAGAAGGACAUAUACAUU | 0.00763 | 0.00663 | – | – |
| AUAUCGUCAGGAUAUGCUAGUAAAUGUUUCAUUUCUUCAUAGCAGAAGGGACAUGAGGAUCACCCAUGUAAGUC | 0.0376 | 0.0396 | – | – |
| AUAUGACAUGAGGAUCACCCAUGUAUUCGAGCAUGAGGAUAUAUGACUCGUCAUCGGCGGAUAGAAGGCAUGGUUG | – | – | 0.0885 | 0.143 |
| AUAUGAUAGAUAGGAUAUACUGUGGUUGAAUGUGUAGAAGGAUCGAUAGGGAAAUGUACAUGAGGAUCACCCAUGUUGUGGAUU | – | – | 0.0484 | 0.0399 |
| AUAUUAAUAUAGGAUAUCGAAUUUAUUAAUUAUCGAGAAGGAUAAACAUGAGGAUCACCCAUGUGGUAUCAUGG | 0.181 | 0.225 | – | – |
| AUAUUGUGAGGAUAUGAACUUAGAAUCGAAAGAUACUAAGUUCAGAAGGCACAUGAGGAUCACCCAUGUUUCUC | 0.086 | 0.875 | – | – |
| AUAUUGUGAGGAUAUGAACUUAGUAUCGAAAGAUACUAAGAUCAGAAGGCACAUGAGGAUCACCCAUGUUUCUC | 0.0775 | 0.402 | – | – |
| AUCAGCUCGUCAGGAUAUACGCCACUGCGUCAGCAGUGUGGUAAGAUCACAUGAGGAUCACCCAUGUAGAAGGGACGAGCUGAU | 0.0109 | 0.147 | – | – |
| AUCAGCUCGUCAGGAUAUACGUCAAUGCGUCAGCAGUGUGGUAAGAUCACAUGAGGAUCACCCAUGUAGAAGGGACGAGCUGAU | 0.125 | 0.572 | – | – |

| Sequence | apparent Kd [1] [µM] | apparent Kd [2] [µM] | apparent Kd [3] [µM] | apparent Kd [4] [µM] |
| --- | --- | --- | --- | --- |
| AUCAGCUCGUCAGGAUAUACGUCACCGCGUCAGCAGUGUGGUAAGAUCACAUGAGGAUCACCCAUGUAGAAGGGACGAGCUGAU | 0.0136 | 0.237 | – | – |
| AUCAGCUCGUCAGGAUAUACGUCACUACGUCAGCAGUGUGGUAAGAUCACAUGAGGAUCACCCAUGUAGAAGGGACGAGCUGAU | 0.0215 | 0.201 | – | – |
| AUCAGCUCGUCAGGAUAUACGUCACUGCGUCAGCAGUGUGGUAAGAUCACAUGAGGAUCACCCAUGUAGAAGGGCCGAGCUGAU | 0.0122 | 0.184 | – | – |
| AUCAGCUCGUCAGGAUAUACGUCACUGCGUCAGCAGUGUGGUAAGUUCACAUGAGGAUCACCCAUGUAGAAGGGACGAGCUGAU | 0.00498 | 0.00714 | – | – |
| AUCAGCUCGUCAGGAUAUACGUCACUGCGUCUGCAGUGUGGUAAGAUCACAUGAGGAUCACCCAUGUAGAAGGGACGAGCUGAU | 0.0141 | 0.254 | – | – |
| AUCAGCUUGACAGGAUAUACAUCACUGCGAAAGCAGUGUAUCUUAAUAACAUGAGGAUCACCCAUGUAGAAGGGUCGAGCUGAU | 0.0184 | 0.0326 | – | – |
| AUCAUGUAAGGAUAUCUUACAUGUAUCGAAAGAUACAGUUAAGAGAAGGUACAUGAGGAUCACCCAUGUAUAAC | 0.029 | 0.0455 | – | – |
| AUCAUGUCAGGAUAUCGUGCAGCUACCGAAAGGUAGCUGCACGAGAAGGGACAUGAGGAUCACCCAUGUAUGAA | 0.221 | 0.117 | – | – |
| AUCCGGCGUGUAGGAUAUGGAAAAGAUAAGGAUCCAGAAGGACAUGAGGAUCACCCAUGUACAUGUAAACAGUCAUCACCGGAA | 0.0353 | 0.0509 | – | – |
| AUCCGGCGUGUAGGAUAUGGAAACGAUUAGGAUCCAGAAGGACAUGAGGAUCACCCAUGUACAUGUAAACAGUCAUCACCGGAA | 0.0145 | 0.0522 | – | – |
| AUCCGGCGUGUAGGAUAUGGAACCGAUUAGGAUCCAGAAGGACAUGAGGAUCACCCAUGUACAUGUAAACAGUCAUCACCGGAA | 0.0109 | 0.0653 | – | – |
| AUCCGUCGUGUGAGGAUAUAAGAGUUCAAGGUUGUUUAGAAGGUACAUGAGGAUCACCCAUGUCACCCUGAUUG | 0.0149 | 0.0149 | – | – |
| AUCCUACAUGAGGAUCACCCAUGUGACGCCUCGAUAGGAUAUGCGUGUGCCUUGGCGCAUGCAGAAGGAUUGUAGC | – | – | 0.0436 | 0.237 |
| AUCGGCUGGCAGAAGGGCUAUGUGAUCCGGUUUUACAUGAGGAUCACCCAUGUAGCCUCGCGCUAGCAGGAUAUGCAACGGCUG | – | – | 0.175 | 0.0404 |
| AUCGUGCAGCUUUGCUGUACGCGUACAUGAGGAUCACCCAUGUAGGAUAUGGUACGCUUUGCGUGCUAGAAGGAUAUGGAGAGG | 0.0169 | 0.0211 | – | – |
| AUCUCGUCAGGAUAUGACUACAUAAAAAAUAAAAAAUGUAGUCAGAAGGGACAUGAGGAUCACCCAUGUACCAA | 0.0191 | 0.0184 | – | – |
| AUCUUGCGAGGAUAUACUUACUUUUUUUCAUUUGGUUGCGAACAUGAGGAUCACCCAUGUAGAAGGUGCAUAAC | 0.0276 | 0.0236 | – | – |
| AUCUUUAACAUAGGAUAUAGUAUGAAGGUUUAUUUAGAAGGAUGUCACAUGAGGAUCACCCAUGUAAUAGGAUUACCCAUGUAU | 0.0298 | 0.0219 | – | – |
| AUCUUUAACAUAGGAUAUAGUAUGAUGGUUUAAUUAGAAGGAUGUCACAUGAGGAUCACCCAUGUAAUAGGAUUACCCAUGUAU | 0.0202 | 0.0157 | – | – |
| AUCUUUAAGGUAGGAUAUAGUAUGAUGGUUUAAUUAGAAGGAUCUCACAUGAGGAUCACCCAUGUAAUAGGAUUACCCAUGUAU | 0.054 | 0.0436 | – | – |
| AUGAGCCGAGGAGGAUAUGACGGGUGCUAAAUCACAUGAGGAUCACCCAUGUCAGAAGGCCUCGCCAUAUUUGAUGCUUUAGAG | 0.201 | 0.00955 | – | – |
| AUGAGUGUAAUGAUAGAGCCACUGCAGGAUAUCACAUGAGGAUCACCCAUGUGUCAGCCUCGGAGUGAGAAGGGCGGUUUCUUA | 0.00565 | 0.0097 | – | – |
| AUGAUACAUGAGGAUCACCCAUGUCACCUCACACGAGGAUAUCUGAAUCGAUUAGAUUACGGAGAAGGCGUGGAAA | – | – | 0.0668 | 0.0208 |
| AUGCCGUGCAGAGCGCGACGGCGAACAUGAGGAUCACCCAUGUAGGAUAUACUACACAAAGUGUAGUAGAAGGACGUGCAACAC | 0.0255 | 0.0347 | – | – |
| AUGCCGUGCAGAGCGCGACGGCGAACAUGAGGAUCACCCAUGUAGGAUAUACUACACAAAGUGUAGUAGAAGGACGUGCGGCAC | 0.0209 | 0.0308 | – | – |
| AUGCGGUCAGGAUAUGCAUGGCGGGACUUGCGUCGUGGCGUGGAGAAGGGACAUGAGGAUCACCCAUGUGGAGG | 0.108 | 0.087 | – | – |
| AUGCUAGUGUGAGGAUAUCAACAUGAGGAUCACCCAUGUUGGAAGUACACGACAUGCGGUACAUCUGAGAAGGUACAUUAGCAU | 0.0291 | 0.052 | – | – |
